# Assay outcomes from PubChem.
# Shown are actives, neighbours in structure and some others; about 4% of the full set was active somewhere.
# PHOSPHO1 inh: PubChem AID 1565. Phosphoethanolamine/phosphocholine phosphatase (Homo sapiens), Q8TCT1. recombinant PHOSPHO1, absorbance phosphatase assay. inhibition, % at 13.3 µM. actives 1.1% (n = 290,000); in the data active = inhibition above about 60%
# KCNK3 block: human KCNK3 channel inhibitors, primary screen, CHO cells, FluxOR thallium flux, B-score; Potassium channel subfamily K member 3 (Homo sapiens), O14649; FluxOR fluorescence; stronger effect = lower value; B-score at 10 µM; actives 0.84% (n = 340,000);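 active = B-score under library mean minus 4 SD, starting fluorescence ratio at most library mean plus 5 SD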;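 note: more negative B-score means stronger inhibition of thallium flux through KCNK3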
# KCNQ1 inh: inhibitors of human KCNQ1 channel, primary screen, cell-based, thallium flux, high-throughput | B-score at 10 µM | actives 1.3% (n = 310,000) | Potassium voltage-gated channel subfamily KQT member 1 (Homo sapiens), P51787 | CHO-K1 KCNQ1, FluxOR thallium flux fluorescence; stronger effect = higher value;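 active = compounds whose thallium flux B-score, printed positive for inhibition, exceeds three library SD while starting fluorescence stays within three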;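 note: channel opened by potassium depolarization with thallium stimulus after 20 min compound exposure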
# Target sequence (P51787 whole entry, looked up): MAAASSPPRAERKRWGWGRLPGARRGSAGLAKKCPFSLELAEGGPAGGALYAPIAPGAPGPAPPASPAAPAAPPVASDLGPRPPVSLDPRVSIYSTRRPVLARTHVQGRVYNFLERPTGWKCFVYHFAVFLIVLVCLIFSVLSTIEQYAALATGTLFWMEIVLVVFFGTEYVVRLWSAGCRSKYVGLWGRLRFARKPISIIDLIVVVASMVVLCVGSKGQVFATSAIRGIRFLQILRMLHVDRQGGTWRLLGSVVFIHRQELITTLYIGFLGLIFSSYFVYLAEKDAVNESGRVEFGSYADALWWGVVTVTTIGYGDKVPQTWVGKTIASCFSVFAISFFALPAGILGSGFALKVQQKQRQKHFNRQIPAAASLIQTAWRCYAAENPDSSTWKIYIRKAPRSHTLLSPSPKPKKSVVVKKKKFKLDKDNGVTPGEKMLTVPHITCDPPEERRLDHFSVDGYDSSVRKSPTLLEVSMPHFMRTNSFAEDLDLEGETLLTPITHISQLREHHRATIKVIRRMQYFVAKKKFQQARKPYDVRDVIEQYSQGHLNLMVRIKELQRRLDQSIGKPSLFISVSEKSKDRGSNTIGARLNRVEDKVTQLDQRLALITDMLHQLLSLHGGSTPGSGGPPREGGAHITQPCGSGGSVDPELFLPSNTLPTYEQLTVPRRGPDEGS
# KCNQ1 pot: potentiators or activators of KCNQ1 channel, primary screen, cell-based, thallium flux, high-throughput | Potassium voltage-gated channel subfamily KQT member 1 (Homo sapiens), P51787 | CHO-K1 KCNQ1, thallium flux FluxOR fluorescence; stronger effect = higher value | B-score at 10 µM | actives 0.35% (n = 310,000);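 active = fluorescence ratio B-score, a plate-corrected score, at least three library SD, with initial intensity B-score within 5 SD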
#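 Medium – assay buffer, equal DMSO in all wells · Material – CHO-K1 cell line with stable KCNQ1 potassium channel expression · Signal – kinetic FluxOR thallium fluorescence, 10-s 1-Hz baseline, 110-s post-stimulus read · Compound – single concentration per compound, DMSO matched to controls · Schedule – 37 °C overnight plating, 90-min dark dye load, 20-min compound pretreatment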
# KCNK9 block: KCNK9 potassium channel inhibitors, primary screen, HEK293 cells, thallium flux | Potassium channel subfamily K member 9 (Homo sapiens), Q9NPC2 | FluxOR thallium flux fluorescence; stronger effect = lower value | B-score at 10 µM | actives 1.2% (n = 310,000) | AID 488922, 2010;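 active = ratio B-score over 3 SD below the library mean, with starting fluorescence within 5 SD of its mean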;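 note: negative B-score means less thallium flux so channel inhibition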
# hERG protect: hERG rescue from dofetilide block, primary screen, cell-based, CHO-hERG, FluxOR thallium flux, dofetilide IC70; actives 0.51% (n = 310,000); dofetilide IC70 present; activation (rescue from dofetilide block), less the hit threshold, % at 10 µM; AID 1511, 2009; Voltage-gated inwardly rectifying potassium channel KCNH2 (Homo sapiens), Q12809;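 active = activation above the mean of controls blocked by dofetilide plus 5 SD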;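 note: thallium influx through hERG after potassium depolarization seen as dye fluorescence rise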
# KCNK9 inh conf: KCNK9 potassium channel inhibitors, confirmation, HEK293 cells, thallium flux, duplicate. FluxOR thallium flux fluorescence. shares compounds with KCNK9 block. AID 492992, 2010. inhibition, % at 10 µM. actives 43% (n = 4,900);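 active = thallium signal inhibited by more than 5 SD of the compound-free buffer control wells, on both duplicate plates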;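 note: 0% = assay buffer control wells without compound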
# Kir2-1 spec: mouse Kir2.1 channel inhibition, confirmation, selectivity assay for KCNK9 modulator project, cell-based, HEK293, thallium flux; actives 4% (n = 4,900); Kir2.1 cells, FluxOR thallium flux fluorescence; shares compounds with KCNK9 block; AID 492993, 2010; inhibition, % at 10 µM;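 active = thallium signal drop more than 5 SD beyond the mean of the no-compound control wells, seen in both duplicate plates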;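 note: signal is fluorescence rise after thallium addition divided by baseline fluorescence; plate controls were assay buffer only for no effect and full block by chlorpromazine control for full effect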
# KCNK9 uninduced: thallium flux in non-induced HEK293 cells, confirmation, counter-screen for KCNK9 inhibitor project, cell-based, second counter screen, non-induced KCNK9-HEK293. shares compounds with KCNK9 block. inhibition, % at 10 µM. actives 40% (n = 4,900). FluxOR thallium flux;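 active = thallium signal drop beyond 5 SD of the untreated control mean, on both duplicate plates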;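 note: plate controls were buffer only IC0 wells for no effect and SID17386958 at its maximal inhibitory level for full effect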
# * hit, by the source's call; i = inactive; . = no result given.
SMILES,PHOSPHO1 inh,KCNK3 block,KCNQ1 inh,KCNQ1 pot,KCNK9 block,hERG protect,KCNK9 inh conf,Kir2-1 spec,KCNK9 uninduced
O=C(O)Cc1ccc(O)c(O)c1,-1,i,i,i,i,-4,.,.,.
CCn1cc(C2=NC(C)(C)CO2)c2ccccc21,7,i,i,i,i,-8,i,i,i
CC(=O)Nc1ccc(SCC(=O)c2cc(C)n(Cc3cccs3)c2C)cc1,31,i,i,i,i,-4,.,.,.
Cc1cc(C)c2[nH]c(C(=O)Nc3ccc4c(c3)OCO4)cc2c1,22,i,i,i,i,-4,.,.,.
Cc1cc(O)c(/C=N/Nc2ccc(Cl)cc2)c(=O)o1,-106,i,i,i,i,-5,.,.,.
O=C(O)c1c(-c2ccccc2)c(-c2ccccc2)nc2ccccc12,-13,i,i,i,i,-3,.,.,.
C=CCC[C@@H](Cc1ccc(F)cc1)C(=O)OCCNC(=O)[C@@H](CC=C)CC(=O)N[C@H](CO)Cc1ccccc1,.,i,.,.,.,.,.,.,.
Clc1ccccc1OCCN1CCC(Cc2ccccc2)CC1,46,i,i,i,i,-12,i,i,i
O=C(NC(=S)NC1C2CC3CC(C2)CC1C3)C12CC3CC(CC(C3)C1)C2 (configuration not stated),-2,i,i,i,i,-7,i,i,i
O=C(NCc1ccc(F)cc1)C1CC(=O)N(C2CCCC2)C1 (configuration not stated),.,i,.,.,.,.,.,.,.
Cc1ccc(C)c(OCCn2c(=O)c3c(ncn3C3CCCC3)n(Cc3ccccc3)c2=O)c1,-6,i,i,i,i,-13,i,i,i
CC(C)NC(C(=O)Nc1cc(Cl)cc(Cl)c1)c1ccccc1 (configuration not stated),1,i,i,i,-9.3*,-11,34%*,i,25%*
COc1ccc(CSCC(=O)Nc2ccc(S(=O)(=O)N3CCCCCC3)cc2)cc1,-6,i,i,i,i,-3,i,i,i
Cc1ccc(-c2[nH]c3ccccc3c2SCCNC(=O)c2cc3ccccc3oc2=O)cc1,6,i,6*,i,i,-12,i,i,i
CN(C)c1ccc(N=Nc2ccc(C(=O)O)cc2)cc1,35,i,i,i,i,0,.,.,.
Cc1ccc(S(=O)(=O)Nc2ccccc2C(=O)Nc2nc(-c3ccc(F)cc3)cs2)cc1,-10,i,i,i,-10*,-16,64%*,i,39%*
Cc1noc(C)c1CSc1ncnc2sc(C)c(C)c12,11,i,i,i,i,-2,.,.,.
O=C(CSc1nc2ccc(Cl)cc2[nH]1)c1cccs1,0,i,i,i,i,-9,.,.,.
CNc1ccccc1C(C)(C)c1cn(-c2ccc([N+](=O)[O-])cc2)nn1,-26,i,i,i,i,-10,.,.,.
O=c1c2cnn(-c3ccccc3)c2ncn1Cc1ccco1,21,i,i,i,i,-6,.,.,.
O=C1Nc2ccccc2C1=Nc1ccccc1-c1ccccc1,.,i,.,.,.,.,.,.,.
Cc1ccc(C)c(N2CCN(C3CCCCC3NS(=O)(=O)c3ccccc3)CC2)c1 (configuration not stated),35,-12*,8*,i,-16*,-7,52%*,i,31%*
COC(=O)[C@]1(CC(C)C)N[C@H](c2ccc(-c3ccc(F)cc3)c(OC)c2)[C@@H]2C(=O)N(C)C(=O)[C@@H]21,.,i,i,i,-9.1*,-4,38%*,i,38%*
c1ccc(CSc2nnc(-c3c[nH]c4ccccc34)o2)cc1,-29,i,i,i,i,-5,.,.,.
CS(=O)(=O)N(CC(=O)Nc1ccc(S(=O)(=O)N2CCOCC2)cc1)c1ccccc1Cl,41,i,i,i,i,-8,.,.,.
SMILES,PHOSPHO1 inh,KCNK3 block,KCNQ1 inh,KCNQ1 pot,KCNK9 block,hERG protect,KCNK9 inh conf,Kir2-1 spec,KCNK9 uninduced
COc1ccc(N2CCN(C3CCCCC3NS(=O)(=O)c3ccc(Cl)cc3)CC2)cc1 (configuration not stated),42,i,i,i,i,-2,i,i,i
O=C(CSC1=NCCN1)Nc1cccc(C(F)(F)F)c1,47,i,i,i,-9.9*,-18,32%*,i,24%*
COc1ccc(-c2nc(NC(=O)CSc3nnc(C)s3)ns2)cc1,10,i,i,i,i,-8,.,.,.
CCc1nnc(NC(=O)C2Cc3ccccc3CN2S(=O)(=O)c2c(C)c(C)cc(C)c2C)s1 (configuration not stated),8,i,i,i,-13*,-7,i,i,32%*
Cc1ccc(C(=O)OCC(=O)N2c3ccccc3NC(=O)C2(C)C)cc1S(=O)(=O)N1CCCCC1,.,i,.,.,.,.,.,.,.
CC(C)(C)c1cc(CN2CCN(CCO)CC2)cc(C(C)(C)C)c1O,2,i,i,i,i,-10,.,.,.
Cc1ccoc1C(=O)NCc1occc1C(=O)O,-15,i,i,i,i,-10,.,.,.
O=C(N/C(=C\c1ccc(Br)cc1)C(=O)N1CCOCC1)c1ccccc1Cl,19,i,i,i,i,-1,.,.,.
Cc1cccc2sc(NNC(=O)c3ccc(S(=O)(=O)N4CCCC(C)C4)cc3)nc12 (configuration not stated),-11,i,i,i,i,-14,.,.,.
CCCCn1c(N)c(N(CCC(C)C)C(=O)c2cc(CC)c(C)s2)c(=O)[nH]c1=O,.,i,i,i,i,-18,.,.,.
